The values that follow come from article PMC7366207 (Journal of Antimicrobial Chemotherapy, 2020).

Structures are written as SMILES.

Data set [1] is classed as in vivo, human. The following applies: oral 30 mg/day, steady state.
Data set [2] is classed as in vivo, human. Conditions: LATTE. The procedure, abridged:
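LATTE participants received oral drug 10, 30 or 60 mg once daily with two nucleoside analogues for 24 weeks, then with rilpivirine 25 mg daily to Week 72. Maximum on-treatment change from baseline in serum ALT and total bilirubin, regardless of dose, measured centrally as multiples of ULN. Linear regression on predicted UGT1A1/UGT1A9 activity, with covariates kept if P<0.05.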

The nature of data set [3]: Last oral lead-in cabotegravir trough. It counts as in vivo, human. Conditions: for Low-versus-normal fold-change between mean cabotegravir trough concentrations: last oral trough on Day 1 (oral 30 mg); for Mean cabotegravir trough concentration: last oral trough on Day 1. An outline of the steps:
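Human PK in LATTE-2 (4-weekly arm): daily oral 30 mg plus abacavir/lamivudine for 20 weeks. Day 1 trough taken 20–28 h after the last home oral dose. Plasma drug measured by validated LC-MS (LLOQ 25 ng/mL). Predicted UGT1A1 activity: normal with no *6/*28/*37 (*36 counted as wild type), reduced with one copy, low with two. Fold-change taken as the ratio of mean troughs.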

In the next data set the test system is UGT1A1. Conditions: cited from earlier work.
Another data set has as its system UGT1A9. Conditions: cited from earlier work.
For data set [4], the system named is uridine 5′-diphospho-glucuronosyltransferase (UGT). Conditions: cited from earlier work.
For data set [5] the following is noted: cited from earlier work.
The conditions of data set [6]: oral dolutegravir 50 mg/day; same allele and activity definitions; cited from earlier work.
Another data set relates to cytochrome P450 3A4. The following applies: cited from earlier work.
Setting [7] is: fast versus normal predicted UGT1A9 activity.
Where [8] appears, read: low versus normal predicted UGT1A1 activity.
[9] abbreviates: oral 10, 30 and 60 mg, fast versus normal predicted UGT1A9 activity.
Where [10] appears, read: oral 10, 30 and 60 mg, low versus normal predicted UGT1A1 activity.

As for `C[C@H]1CO[C@@H]2Cn3cc(C(=O)NCc4ccc(F)cc4F)c(=O)c(O)c3C(=O)N12` [cabotegravir], in data set [1], the “Association of predicted UGT1A9 activity with exposure measures” value is “not significantly associated”, the “Elevation in oral AUCtau associated with low predicted UGT1A1 activity” value is recorded as 41% and the “Elevation in oral Cmax associated with low predicted UGT1A1 activity” value is recorded as 28%. For the same molecule, in data set [1] (setting [7]), the “AUCtau, fold-change in exposure (fast versus normal)” value is on record as 1.04 fold; the “Cmax, fold-change in exposure (fast versus normal)” value is given as 1.03 fold; the “Ctau, fold-change in exposure (fast versus normal)” value is on record as 0.98 fold. For the same molecule, in data set [1] (setting [8]), the “AUCtau, fold-change in exposure (low versus normal)” value is given as 1.41 fold; the “Cmax, fold-change in exposure (low versus normal)” value is 1.28 fold; the “Ctau, fold-change in exposure (low versus normal)” value was 1.50 fold. In [2] (setting [9]), the “ALT change from BL, fold-change (fast versus normal)” value is listed as 1.68 fold and the “Tbili change from BL, fold-change (fast versus normal)” value is reported as 0.69 fold. In addition, in data set [2] (setting [10]), the “ALT maximum change from baseline, fold-change (low versus normal)” value was 0.68 fold and the “Tbili maximum change from baseline, fold-change (low versus normal)” value is 2.45 fold. For the same molecule, the “Association of predicted UGT1A1 activity with maximum change in ALT” value in [2] (oral any dose) was “no significant association”. Also, the “Participants with maximum on-treatment ALT elevation ≥3× ULN” value in data set [2] (among the 5 participants with Tbili increases of 1.5× ULN or greater) is given as “none”. Moreover, the “Low-versus-normal fold-change between mean cabotegravir trough concentrations” value in [3] (4 weekly group) came out at 1.57 fold. Also, the “Mean cabotegravir trough concentration” value in data set [3] (4 weekly group, low predicted UGT1A1 activity) was 6.11 µg/mL. Further, the “Mean cabotegravir trough concentration” value in data set [3] (4 weekly group, normal predicted UGT1A1 activity) was 3.88 µg/mL. Also, in data set [3] (8 weekly arm), the “Low-versus-normal fold-change between mean cabotegravir trough concentrations” value is listed as 1.19 fold. Besides, in data set [3] (8 weekly arm, low predicted UGT1A1 activity), the “Mean cabotegravir trough concentration” value is 5.10 µg/mL. Besides, the “Mean cabotegravir trough concentration” value in [3] (8 weekly arm, normal predicted UGT1A1 activity) is 4.28 µg/mL. In the data set on UGT1A1, the “Effect on UGT1A1 expression or activity” value is “does not functionally affect UGT1A1 expression or activity” and the “Metabolism by UGT1A1” value was “primarily metabolized by UGT1A1”. For the same molecule, the “Metabolism by UGT1A9” value in the data set on UGT1A9 is listed as “minor contribution by UGT1A9”. For the same molecule, the “Inhibition or induction of UGT” value in data set [4] is “not an inhibitor or inducer”. Besides, the Aqueous solubility result in [5] is given as “low aqueous solubility”.

Consider `C[C@@H]1CCO[C@H]2Cn3cc(C(=O)NCc4ccc(F)cc4F)c(=O)c(O)c3C(=O)N12` [dolutegravir], for which, in data set [6], the “Increase in AUCtau associated with low UGT1A1 activity” value is reported as 46% and the “Increase in Cmax associated with low UGT1A1 activity” value was 32%. In addition, in the data set with cytochrome P450 3A4, the “Contribution of cytochrome P450 3A4 to metabolism” value is listed as ~30%.
